# Tested on: Platelet
# Test: Inhibition of serotonin release in bovine platelets
# Format: functional, cell-based
# Conditions: Bos taurus
# In short: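 Bovine platelets loaded with [14C]serotonin by incubating cattle venous blood, taken up by active transport. Platelet-rich plasma prepared at a standard platelet concentration by centrifugation and dilution, then preincubated with the sesquiterpene lactones. Adenosine diphosphate added to trigger aggregation and degranulation. Reaction stopped after 6 min with ice-cold acetylsalicylic acid. Released serotonin monitored and IC50 determined.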
row,Compound,IC50 [µM]
1,C=C1C(=O)O[C@H]2[C@H]1[C@H](OC(=O)C1(C)OC1C)C[C@@]1(C)[C@H](O)C[C@H]3O[C@@]3(C)[C@H]21 (some centres undefined),17.7
2,C=C1C(=O)O[C@H]2[C@H]1[C@H](OC(=O)C1(C)OC1C)C[C@@]1(C)[C@H](O)CC=C(C)[C@H]21 (some centres undefined),7.09
3,CC1=CC[C@@H](O)[C@]2(C)CC[C@@H]3[C@H](OC(=O)[C@H]3C)[C@@H]12,> 200
4,C=C1C(=O)O[C@@H]2[C@H]3C(=C)[C@@H](O)C[C@H]3C(=C)C[C@H](OC(=O)[C@@]3(C)CO3)[C@@H]12,6.32
5,C=C1C(=O)O[C@H]2[C@H]1[C@H](OC(=O)C(C)(O)C(C)O)C[C@@]1(C)[C@H](O)CCC(=C)[C@H]21 (some centres undefined),9.52
6,C=C(C(=O)O[C@@H]1C[C@@]2(C)[C@H](O)CC=C(C)[C@@H]2[C@H]2OC(=O)C(=C)[C@@H]21)C(C)O (some centres undefined),26.7
7,C=C1C(=O)O[C@@H]2C3O[C@]3(C)CC/C=C(\C)CC[C@@H]12 (some centres undefined),3.03
8,"C/C1=C\CC[C@@]2(C)O[C@@H]2[C@H]2OC(=O)[C@@H](C)[C@@H]2CC1 [11BETA,13-DIHYDRO-PARTHENOLIDE]",> 400
9,C=C1C(=O)O[C@@H]2C[C@@]3(C)[C@H](O)CCC(=C)[C@@H]3C[C@H]12 [ASPERILIN],57.6
10,C=C1C(=O)O[C@H]2[C@H]1[C@@H](OC(=O)[C@](C)(O)CCl)CC(=C)[C@@H]1C[C@H](O)[C@](O)(CCl)[C@H]21 [CENTAUREPENSIN],6.06
11,C=C1C(=O)O[C@@H]2/C=C(/COC(C)=O)CC[C@H](OCC)C3=C[C@@H](OC3=O)[C@@H]12 [CINERENIN ACETATE],2.04
12,C=C1C(=O)O[C@@H]2/C=C(/CO)CC[C@H](OCC)C3=C[C@@H](OC3=O)[C@@H]12 [CINERENIN],3.52
13,C=C1C(=O)O[C@@H]2[C@H]1CC[C@H](C)[C@]1(O)CCC(=O)[C@@]21C [CORONOPILIN],249
14,C=C(C)C(=O)O[C@@H]1C[C@@H](OC(C)=O)C(=O)CC[C@]2(C)O[C@H]2[C@@H]2OC(=O)C(COC(C)=O)=C21 [GLAUCOLIDE A],20.9
15,C=C1C(=O)O[C@@H]2C[C@@H](C)[C@@H]3C=CC(=O)[C@@]3(C)[C@@H](O)[C@H]12 [HELENALIN],4.28
16,C=C1C(=O)O[C@H]2C[C@@H](C)[C@@H]3C=CC(=O)[C@@]3(C)[C@H](OC(C)=O)[C@H]12 [LINIFOLIN A],11.4
17,C=C1C(=O)O[C@@H]2[C@H]1CC[C@H](C)[C@]1(O)C=CC(=O)[C@@]21C [PARTHENIN],129
18,C=C1C(=O)O[C@@H]2C[C@@]3(C)C[C@@H](O)[C@H](O)C(=C)[C@@H]3C[C@H]12 [PULCHELLIN C],> 416
19,C=C1C(=O)O[C@H]2[C@H]1[C@@H](OC(=O)[C@]1(C)CO1)CC(=C)[C@@H]1C[C@H](O)[C@]3(CO3)[C@H]21 [REPIN],9.24
20,C=C1C(=O)O[C@@H]2[C@H]3C(C)=CC[C@@H](O)[C@]3(C)CC[C@@H]12 [SANTAMARIN],84.9
21,CC1=C2[C@H]3OC(=O)[C@@H](C)[C@@H]3CC[C@@]2(C)C=CC1=O [SANTONIN],> 568
22,C=C1C(=O)O[C@H]2CC(=C)[C@@H](O)CC/C(C)=C/[C@@H](O)[C@H]12 [TATRIDIN B],27
23,C=C1C(=O)O[C@H]2/C=C(\C)[C@@H](OC(C)=O)C/C=C(\C)C[C@@H](OC(=O)C(C)(O)C(C)OC(C)=O)[C@@H]12 (some centres undefined) [URSINIOLIDE B],5.3
24,C=C1C(=O)O[C@H]2C[C@H](C)[C@@H]3CC(=O)C(C)=C3C[C@H]12 [XERANTOLIDE],101

# Results, then the compound that gave them:
row,IC50 [µM],Compound
1,> 454,C=C1[C@@H](O)C[C@@H]2[C@H](OC(=O)[C@H]2C)[C@H]2[C@H](C)C(=O)C[C@@H]12
2,> 210,C=C1CC[C@@H](O)[C@]2(C)CC[C@@H]3[C@H](OC(=O)[C@H]3C)[C@@H]12
3,10.1,C=C1C(=O)O[C@H]2[C@H]1[C@H](OC(=O)C1(C)OC1C)C[C@@]1(C)[C@H](O)CCC(=C)[C@H]21 (some centres undefined)
4,60.1,C=C1C(=O)O[C@H]2C[C@@H](C)[C@@H]3CCC(=O)[C@@]3(C)[C@H](O)[C@H]12
5,> 488,C=C1C[C@@H](O)[C@@H]2[C@H](OC(=O)[C@H]2C)[C@H]2[C@H](C)[C@@H](O)C[C@@H]12
6,40.6,C=C1C(=O)O[C@@H]2[C@H]3O[C@]3(C)CCC[C@H](C)CC[C@@H]12
7,> 413,C[C@@H]1C(=O)O[C@H]2[C@H]1CC[C@@]1(C)O[C@@H]1CC[C@@]1(C)O[C@H]21
8,121,"C=C1C(=O)O[C@@H]2/C=C(\C)CC[C@H]3O[C@]3(C)CC[C@@H]12 [1,10-EPOXYCOSTUNOLIDE]"
9,6.66,C=C1C(=O)O[C@@H]2C3=C(C)CC[C@@H](O)[C@]3(C)C[C@@H](OC(=O)C3(C)OC3C)[C@@H]12 (stereo partly drawn) [1BETA-HYDROXY-8BETA-EPOXYANGELOYLOXYARBUSCULIN B]
10,5.77,C=C1C(=O)O[C@@H]2/C=C(\CO)CC/C=C(\CO)C[C@H](OC(=O)C(C)C)[C@@H]12 [ALATOLIDE]
11,> 135,C=C1C(=O)O[C@H]2[C@H]1CC[C@@](C)(O)[C@]13O[C@H]1[C@H]1O[C@@]1(C)[C@H]23 [ARTECANIN]
12,251,C=C1C(=O)O[C@@H]2C[C@H](C)[C@@H]3[C@@H](O)CC(=O)[C@@]3(C)C[C@H]12 [BURRODIN]
13,3.52,C=C1C(=O)O[C@@H]2/C=C(\CO)CC/C=C(\C)C[C@H](OC(=O)C(=C)[C@H](O)CO)[C@@H]12 [CNICIN]
14,8.88,C=C1C(=O)O[C@@H]2[C@H]1[C@@H](OC(C)=O)C[C@H](C)[C@@H]1CCC(=O)[C@@]21C [CONFERTIFLORIN]
15,8.76,C=C1C(=O)O[C@H]2[C@H]1[C@H](OC(=O)[C@@]1(C)O[C@H]1C)[C@@H](OC(C)=O)/C(C(=O)OC)=C\CC[C@@]1(C)O[C@H]21 [ENHYDRIN]
16,73.4,C=C1C(=O)O[C@H]2C[C@@H](C)[C@@H]3C[C@@H](O)[C@H](O)[C@@]3(C)[C@H](O)[C@H]12 [GEIGERININ]
17,22.2,C=C1C(=O)O[C@H]2[C@H]1[C@@H](O)CC(=C)[C@@H]1CC(=O)[C@@H](C)[C@H]21 [GROSSHEIMIN]
18,> 614,C=C(C(=O)O)[C@@H]1CC[C@@]2(C)CCC[C@@](C)(O)[C@@H]2C1 [ILICIC ACID]
19,33.5,C=C1C(=O)O[C@H]2C[C@H](C)[C@@H]3C(OC(C)=O)CC(OC(C)=O)[C@@]3(C)[C@@H](O)[C@H]12 (some centres undefined) [INUCHINENOLIDE C]
20,> 516,C=C1C(=O)O[C@@H]2C[C@@]3(C)CCCC(=C)[C@@H]3C[C@H]12 [ISOALANTOLACTONE]
21,4.68,C=C1C(=O)O[C@@H]2/C=C(\C)[C@@H]3O[C@@H]3/C=C(/C(=O)OC)[C@H](O)[C@@H](OC(=O)[C@]3(C)O[C@@H]3C)[C@@H]12 [MELAMPODIN A]
22,44.1,C=C1C(=O)O[C@@H]2[C@H]1CC[C@H](C)[C@]1(CCC(=O)O1)[C@@]2(C)O [PSILOSTACHYIN A]
23,271,C=C1CC[C@@H](O)[C@]2(C)CC[C@H]3C(=C)C(=O)O[C@@H]3[C@@H]12 [REYNOSIN]
24,10.2,C=C1C(=O)O[C@@H]2/C=C(\CO)CC/C=C(\C)C[C@H](O)[C@@H]12 [SALONITENOLIDE]
25,278,C=C1C(=O)O[C@@H]2C/C(C=O)=C/CC/C(C)=C/[C@@H](O)[C@H]12 [SCHKUHRIOLIDE]
26,5.82,C=C1C(=O)O[C@H]2[C@H]1[C@@H](OC(=O)/C(=C/CO)CO)C/C(C)=C/CC[C@@]1(C)O[C@H]21 [STIZOLICIN]
27,> 564,C=C1C(=O)O[C@@H]2C[C@@]3(C)CCCC(=C)[C@]3(O)C[C@H]12 [TELEKIN]
28,361,C[C@@H]1C[C@@H]2OC(=O)[C@]3(C)[C@H]2[C@@H](OC3(C)O)[C@]2(C)C(=O)C=C[C@@H]12 (some centres undefined) [TENULIN]
29,1.78,C=C1C(=O)O[C@H]2/C=C(\C)[C@@H](OC(C)=O)C/C=C(\C)C[C@@H](OC(=O)C3(C)OC3C)[C@@H]12 (some centres undefined) [URSINIOLIDE A]
30,201,C=C(C(=O)OC)[C@@H]1CC[C@@]2(C)CCC[C@@](C)(O)[C@@H]2C1 [VACHANIC ACID METHYLESTER]
